In ChEMBL document CHEMBL1124947, “Cationic antiprotozoal drugs. Trypanocidal activity of 2-(4'-formylphenyl)imidazo[1,2-a]pyridinium guanylhydrazones and related derivatives of quaternary heteroaromatic compounds” (J Med Chem, 1990):

Assays:
Assay type in all cases: functional
Mus musculus [1] = assay: Trypanocidal Activity at I.C.E. value 0.40 when administered perorally.
Mus musculus [2] = assay: Trypanocidal Activity at I.C.E. value 0.84 when administered subcutaneously.
Procedure, shortened: (§1)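 Mice, in groups of five per dose, were given a standard inoculum of blood-stage T. rhodesiense that is lethal to all untreated controls, then dosed subcutaneously. Usually 11 dose levels were used (2^n × 0.42 mg/kg).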

Mus musculus [3] = assay: Trypanocidal Activity at I.C.E. value 0.94 when administered subcutaneously.; procedure, shortened: as §1
Mus musculus [4] = assay: Trypanocidal Activity at I.C.E. value 0.31 when administered perorally.
Mus musculus [5] = assay: Trypanocidal Activity at I.C.E. value 0.12 when administered perorally.
Mus musculus [6] = assay: Trypanocidal Activity at I.C.E. value 0.21 when administered subcutaneously.
Mus musculus [7] = assay: Trypanocidal Activity at I.C.E. value 0.17 when administered perorally.
Mus musculus [8] = assay: Trypanocidal Activity at I.C.E. value 0.19 when administered subcutaneously.
Mus musculus [9] = assay: Trypanocidal Activity at I.C.E. value 0.20 when administered subcutaneously.
Mus musculus [10] = assay: Trypanocidal Activity at I.C.E. value 0.50 when administered subcutaneously.
Procedure, shortened: (§2)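 Blood-stage T. rhodesiense infection came from a standard inoculum lethal to all untreated mice. Drug was given by subcutaneous injection to groups of five mice. Survival beyond 30 days counted as cure. […] Sub-curative doses scored 0, and data were normalized at each dose.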

Mus musculus [11] = assay: Trypanocidal Activity at I.C.E. value 0.20 when administered perorally.
Mus musculus [12] = assay: Trypanocidal Activity at I.C.E. value 0.30 when administered subcutaneously.; procedure, shortened: as §2
Mus musculus [13] = assay: Trypanocidal Activity at I.C.E. value 0.06 when administered perorally.
Mus musculus [14] = assay: Trypanocidal Activity at I.C.E. value 0.86 when administered subcutaneously.; procedure, shortened: as §1
Mus musculus [15] = assay: Trypanocidal Activity at I.C.E. value 0.22 when administered subcutaneously.
[16] = test system: Trypanosoma brucei rhodesiense; assay: In Vitro measurement of inhibition of thymidine uptake in cell culture of Trypanosoma rhodesiense; details: read-out: ID50 (the source's name)
Procedure, shortened: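 Parasites harvested from infected rats and incubated 3 h across a drug concentration series, usually 0.1–100 µg/mL. Incorporation of radiolabeled thymidine measured. ID50 is the concentration (µg/mL) producing 50% inhibition.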

[17] = test system: Trypanosoma brucei rhodesiense; assay: In Vitro measurement of inhibition of leucine uptake in cell culture of Trypanosoma rhodesiense; details: read-out: ID50 (the source's name)
Procedure, shortened: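 Trypanosomes harvested from infected rats, cultured 3 h with several concentrations of drug, usually 0.1–100 µg/mL. Radiolabeled L-leucine uptake measured. ID50 is the concentration in µg/mL giving 50% inhibition of incorporation.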

Mus musculus [18] = assay: Trypanocidal Activity at I.C.E. value 0.55 when administered subcutaneously.; procedure, shortened: as §1
Mus musculus [19] = assay: Trypanocidal Activity was determined after subcutaneous administration; procedure, shortened: as §1
Mus musculus [20] = assay: Trypanocidal Activity at I.C.E. value 0.62 when administered subcutaneously.; procedure, shortened: as §1
Mus musculus [21] = assay: Trypanocidal Activity at I.C.E. value 0.46 when administered subcutaneously.; procedure, shortened: as §2
Mus musculus [22] = assay: Trypanocidal Activity at I.C.E. value 0.49 when administered perorally.
Mus musculus [23] = assay: Trypanocidal Activity at I.C.E. value 0.34 when administered subcutaneously.; procedure, shortened: as §2
Mus musculus [24] = assay: Trypanocidal Activity at I.C.E. value 0.66 when administered subcutaneously.; procedure, shortened: as §1
Mus musculus [25] = assay: Trypanocidal Activity at I.C.E. value 0.49 when administered subcutaneously.; procedure, shortened: as §2
Mus musculus [26] = assay: Trypanocidal Activity at I.C.E. value 0.23 when administered subcutaneously.; procedure, shortened: as §2
Mus musculus [27] = assay: Trypanocidal Activity at I.C.E. value 0.71 when administered subcutaneously.; procedure, shortened: as §1
Mus musculus [28] = assay: Trypanocidal Activity at I.C.E. value 0.53 when administered perorally.
Mus musculus [29] = assay: Trypanocidal Activity at I.C.E. value >0.15 when administered subcutaneously.; procedure, shortened: as §1

**Q.** Br.CCCCSc1ccc2n(c1)cc(-c1ccc(/C=N/NC(=N)NO)cc1)[n+]2C.[Br-] was tested. Which CD50 (Mus musculus [1]) did it give?
**A.** 26 mg/kg

**Q.** And the CD50 (Mus musculus [2])?
**A.** 0.8 mg/kg

**Q.** For Br.CCCSc1ccc2n(c1)cc(-c1ccc(/C=N/NC(=N)N3CCCC3)cc1)[n+]2C.[Br-], which CD50 (Mus musculus [3]) is on record?
**A.** 0.1 mg/kg

**Q.** What about the CD50 (Mus musculus [4]) of the same compound?
**A.** 53 mg/kg

**Q.** Br.C[n+]1ccc(COc2ccc(/C=N/NC3=NCCN3)cc2)cc1.[Br-] was tested. Which CD50 (Mus musculus [5]) did it give?
**A.** 424 mg/kg

**Q.** What about the CD50 (Mus musculus [6]) of the same compound?
**A.** 13 mg/kg

**Q.** What does the source list for Br.C[n+]1ccccc1COc1ccc(/C=N/NC(=N)N2CCCC2)cc1.[Br-]?
**A.** CD50 (Mus musculus [7]): 106 mg/kg; CD50 (Mus musculus [8]): 0.1 mg/kg

**Q.** With C=CC[n+]1c(-c2ccc(NC(C)=O)cc2)cn2ccccc21.[Br-] as the compound, how does the CD50 (Mus musculus [9]) read?
**A.** 26 mg/kg

**Q.** How did the CD50 (Mus musculus [10]) turn out when Br.CCCCNC(=N)N/N=C/c1ccc(-c2cn3ccccc3[n+]2C)cc1.[Br-] was run?
**A.** 0.8 mg/kg

**Q.** Which results are given for C[n+]1c(-c2ccc(/C=N/NC(=N)N3CCSC3)cc2)cn2ccccc21.Cc1ccc(S(=O)(=O)O)cc1.Cc1ccc(S(=O)(=O)[O-])cc1?
**A.** CD50 (Mus musculus [11]): 212 mg/kg; CD50 (Mus musculus [12]): 13 mg/kg

**Q.** For Br.Cn1c[n+](Cc2ccc(/C=N/NC(=N)N)cc2)c2ccccc21.[Br-], which CD50 (Mus musculus [13]) is on record?
**A.** 424 mg/kg

**Q.** What about the CD50 (Mus musculus [8]) of the same compound?
**A.** 6.6 mg/kg

**Q.** With Br.Cc1ccc2n(c1)cc(COc1ccc(/C=N/NC3=NCCN3)cc1)[n+]2C.[Br-] as the compound, how does the CD50 (Mus musculus [14]) read?
**A.** 0.8 mg/kg

**Q.** How did the CD50 (Mus musculus [15]) turn out when Br.C[n+]1c(-c2ccc(/C=N/NC(=N)NN3CCOCC3)cc2)cn2ccccc21.[Br-] was run?
**A.** 0.8 mg/kg

**Q.** And the IC50 [16]?
**A.** 6.7 µg/mL

**Q.** And the IC50 [17]?
**A.** 9.7 µg/mL

**Q.** What does the source list for Br.CSC(=N)N/N=C/c1ccc(-c2cn3ccccc3[n+]2C)cc1.[Br-]?
**A.** CD50 (Mus musculus [18]): 6.6 mg/kg; IC50 [16]: 3.8 µg/mL; IC50 [17]: 5.8 µg/mL

**Q.** How did the CD50 (Mus musculus [19]) turn out when CCNC(=N)N/N=C/c1ccc(OCc2n(C)cc[n+]2C)cc1.Cc1ccc(S(=O)(=O)O)cc1.Cc1ccc(S(=O)(=O)[O-])cc1 was run?
**A.** 6.6 mg/kg

**Q.** How did the CD50 (Mus musculus [20]) turn out when Cc1ccc(S(=O)(=O)[O-])cc1.Cc1cccc2n1cc(/C=C/c1ccc(/C=N/NC(=O)c3ccc(N)cc3)cc1)[n+]2C was run?
**A.** 6.6 mg/kg

**Q.** C[n+]1cccc(COc2ccc(/C=N/NC(=N)NO)cc2)c1.Cc1ccc(S(=O)(=O)O)cc1.Cc1ccc(S(=O)(=O)[O-])cc1 was tested. Which CD50 (Mus musculus [15]) did it give?
**A.** 1.6 mg/kg

**Q.** What about the IC50 [16] of the same compound?
**A.** 3.8 µg/mL

**Q.** What about the IC50 [17] of the same compound?
**A.** 10.3 µg/mL

**Q.** Br.Cc1ccc2n(c1)cc(COc1ccc(/C=N/NC(=N)N3CCCC3)cc1)[n+]2C.[Br-] was tested. Which CD50 (Mus musculus [21]) did it give?
**A.** 0.8 mg/kg

**Q.** What about the CD50 (Mus musculus [22]) of the same compound?
**A.** 13 mg/kg

**Q.** With Br.C[n+]1c(-c2ccc(/C=C/C=N/NC(=N)N3CCCC3)cc2)cn2ccccc21.[Br-] as the compound, how does the CD50 (Mus musculus [4]) read?
**A.** 53 mg/kg

**Q.** What about the CD50 (Mus musculus [23]) of the same compound?
**A.** 0.8 mg/kg

**Q.** How did the CD50 (Mus musculus [24]) turn out when Br.CC/N=C(\NCC)N/N=C/c1ccc(-c2cn3cc(C)ccc3[n+]2C)cc1.[Br-] was run?
**A.** 1.6 mg/kg

**Q.** Which CD50 (Mus musculus [25]) does the source give for Br.Cc1ccc2n(c1)cc(-c1ccc(/C=N/NC(=N)N3CCCC3)cc1)[n+]2C.[Br-] here?
**A.** 0.1 mg/kg

**Q.** What does the source list for Br.Cn1c[n+](Cc2ccc(/C=N/NC(=N)N3CCCC3)cc2)c2ccccc21.[Br-]?
**A.** CD50 (Mus musculus [5]): 424 mg/kg; IC50 [16]: 0.6 µg/mL; IC50 [17]: 0.7 µg/mL; CD50 (Mus musculus [26]): 6.6 mg/kg

**Q.** With C[n+]1c(-c2ccc(/C=N/Nc3nc[nH]n3)cc2)cn2ccsc21.[Br-] as the compound, how does the CD50 (Mus musculus [10]) read?
**A.** 13 mg/kg

**Q.** For C[n+]1c(/C=C/c2ccc(/C=N/NC3=NCCCN3)cc2)cn2ccccc21.[Br-], which CD50 (Mus musculus [27]) is on record?
**A.** 0.4 mg/kg

**Q.** And the CD50 (Mus musculus [28])?
**A.** 13 mg/kg

**Q.** C[n+]1c(-c2ccc(/C=N/NC(=N)N[N+](=O)[O-])cc2)cn2ccccc21.[Br-] was tested. Which CD50 (Mus musculus [29]) did it give?
**A.** <26 mg/kg

**Q.** Cc1ccc2n(c1)cc(-c1ccc(/C=N/NC(=N)N[N+](=O)[O-])cc1)[n+]2C.[Br-] was tested. Which CD50 (Mus musculus [19]) did it give?
**A.** <26 mg/kg
